Data reported in ChEMBL document CHEMBL4138139, “Discovery of VU6005649, a CNS Penetrant mGlu7/8 Receptor PAM Derived from a Series of Pyrazolo[1,5-a]pyrimidines” (ACS Med Chem Lett, 2017).

Assays:
[1] = molecular target: Alpha-1D adrenergic receptor (Homo sapiens) (UniProt P25100); assay: Displacement of [3H] prazosin from recombinant human alpha1d receptor expressed in HEK293 cell membranes at 10 uM measured after 60 mins by scintillation counting method relative to control
How it was run: (§1)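 Single-concentration screen at 10 μM in an outsourced profiling panel of 68 GPCRs, ion channels and transporters. Activity read out as percent inhibition of specific radioligand binding.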

[2] = test system: Mus musculus; assay: Toxicity in wild-type C57/B6 mouse assessed as sedation at 50 mg/kg, ip; assay type: organism-based; conditions: in vivo
[3] = molecular target: Sigma non-opioid intracellular receptor 1 (Homo sapiens) (UniProt Q99720); assay: Displacement of [3H] haloperidol from sigma1 receptor in human Jurkat cells at 10 uM after 4 hrs by scintillation counting method relative to control; assay type: cell-based; how it was run: as §1
[4] = molecular target: Neuropeptide Y receptor type 1 (Homo sapiens) (UniProt P25929); assay: Displacement of [125I] Peptide YY from Y1 receptor in human SK-N-MC cell membrane at 10 uM after 60 mins by scintillation counting method relative to control; assay type: cell membranes; how it was run: as §1
[5] = molecular target: Endothelin-1 receptor (Homo sapiens) (UniProt P25101); assay: Displacement of [125I] endothelin-1 from recombinant human ETA receptor expressed in CHOK1 cell membranes at 10 uM after 120 mins by scintillation counting method relative to control; how it was run: as §1
[6] = molecular target: Substance-P receptor (Homo sapiens, UniProt P25103); assay: Displacement of [3H] substance P from recombinant human NK1 receptor expressed in CHO cells after 90 mins by scintillation counting method; assay type: cell-based
[7] = molecular target: Alpha-1A adrenergic receptor (Rattus norvegicus) (UniProt P43140); assay: Displacement of [3H] prazosin from Wistar rat alpha1a receptor at 10 uM measured after 60 mins by scintillation counting method relative to control; how it was run: as §1
[8] = molecular target: Acetylcholine receptor subunit alpha (Homo sapiens) (UniProt P02708); assay: Displacement of [125I] alpha-Bungarotoxin from alpha1 nAChR in human rhabdomyosarcoma cell membranes at 10 uM after 120 mins by scintillation counting method relative to control; how it was run: as §1
[9] = molecular target: Metabotropic glutamate receptor 5 (Rattus norvegicus, UniProt P31424); assay: Positive allosteric modulation of rat mGlu5 receptor expressed in HEK cells assessed as increase in glutamate-induced calcium flux incubated for 142 secs followed by glutamate addition measured after 120 secs by Fluo4-AM dye based fluorescence assay; assay type: functional, cell-based
[10] = molecular target: Histamine H3 receptor (Homo sapiens) (UniProt Q9Y5N1); assay: Displacement of [3H] N-alpha-methylhistamine from recombinant human H3 receptor expressed in CHOK1 cell membranes at 10 uM after 120 mins by scintillation counting method relative to control; how it was run: as §1
[11] = molecular target: 5-hydroxytryptamine receptor 1A (Homo sapiens) (UniProt P08908); assay: Displacement of [3H] 8-OH-DPAT from full length human recombinant 5-HT1A receptor expressed in CHOK1 cell membranes at 10 uM after 60 mins by scintillation counting method relative to control; how it was run: as §1
[12] = molecular target: Histamine H2 receptor (Homo sapiens) (UniProt P25021); assay: Displacement of [125I] aminopotentidine from recombinant human H2 receptor expressed in CHOK1 cell membranes at 10 uM after 120 mins by scintillation counting method relative to control; how it was run: as §1
[13] = molecular target: Estrogen receptor (Homo sapiens) (UniProt P03372); assay: Displacement of [3H] estradiol from full length human recombinant ERalpha receptor expressed in Sf9 insect cells at 10 uM after 120 mins by scintillation counting method relative to control
[14] = molecular target: Metabotropic glutamate receptor 1 (Rattus norvegicus, UniProt P23385); assay: Negative allosteric modulation of rat mGlu1 receptor expressed in HEK cells assessed as decrease in glutamate-induced thallium flux incubated for 142 secs followed by glutamate addition measured after 120 secs by Fluo4-AM dye based fluorescence assay; assay type: functional, cell-based
[15] = Brain to plasma partition coefficient, Kp of the compound in C57BL/6 mouse at 10 mg/kg, ip measured after 60 mins by LC-MS/MS analysis; assay type: ADME, organism-based; conditions: brain and plasma
How it was run: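 Mice given 10 mg/kg IP; time course out to 6 h with nonserial sampling of plasma and brain at each time point; Kp from brain/plasma levels.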

[16] = molecular target: Metabotropic glutamate receptor 2 (Rattus norvegicus, UniProt P31421); assay: Negative allosteric modulation of rat mGlu2 receptor expressed in HEK cells assessed as decrease in glutamate-induced thallium flux incubated for 142 secs followed by glutamate addition measured after 120 secs by Fluo4-AM dye based fluorescence assay; assay type: functional, cell-based
[17] = Brain to plasma partition coefficient, Kp of the compound in Sprague-Dawley rat at 0.2 to […], iv administered as cassette dose measured at […] post dose by LC-MS/MS analysis; assay type: ADME, organism-based; conditions: brain and plasma
[18] = molecular target: Kappa-type opioid receptor (Homo sapiens) (UniProt P41145); assay: Displacement of [3H] diprenorphine from recombinant human kappa opioid receptor expressed in HEK293 cell membranes at 10 uM after 60 mins by scintillation counting method relative to control; how it was run: as §1
[19] = molecular target: Alpha-1B adrenergic receptor (Rattus norvegicus) (UniProt P15823); assay: Displacement of [3H] prazosin from Wistar rat alpha1b receptor at 10 uM measured after 60 mins by scintillation counting method relative to control; how it was run: as §1
[20] = species on record: Rattus norvegicus; assay: Displacement of [3H] muscimol from Wistar rat central GABAA at 10 uM measured after 10 mins by scintillation counting method relative to control; how it was run: as §1
[21] = molecular target: D(3) dopamine receptor (Homo sapiens) (UniProt P35462); assay: Displacement of [3H] spiperone from recombinant human D3 receptor expressed in CHO cell membranes at 10 uM after 120 mins by scintillation counting method relative to control
How it was run: (§2)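 Single-concentration screen at 10 μM within a commercial lead-profiling panel of 68 GPCRs, ion channels and transporters. Activity read as percent inhibition of specific radioligand binding to each target.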

[22] = molecular target: 5-hydroxytryptamine receptor 2B (Homo sapiens) (UniProt P41595); assay: Displacement of [3H] LSD from full length human recombinant 5-HT2B receptor expressed in CHOK1 cell membranes at 10 uM after 60 mins by scintillation counting method relative to control; how it was run: as §1
[23] = species on record: Homo sapiens; assay: Displacement of [3H] spiperone from recombinant human D4.2 receptor expressed in CHOK1 cell membranes at 10 uM after 120 mins by scintillation counting method relative to control; how it was run: as §2
[24] = molecular target: Melatonin receptor type 1A (Homo sapiens) (UniProt P48039); assay: Inhibition of human MT1 receptor at 10 uM relative to control; how it was run: as §2
[25] = molecular target: Delta-type opioid receptor (Homo sapiens) (UniProt P41143); assay: Displacement of [3H] naltrindole from recombinant human delta opioid receptor expressed in HEK293 cell membranes at 10 uM after 60 mins by scintillation counting method relative to control; how it was run: as §1
[26] = molecular target: Cysteinyl leukotriene receptor 1 (Homo sapiens) (UniProt Q9Y271); assay: Displacement of [3H] LTD4 from recombinant human CysLT1 receptor expressed in CHOK1 cell membranes at 10 uM after 30 mins by scintillation counting method relative to control; how it was run: as §1
[27] = molecular target: Adenosine receptor A2a (Homo sapiens) (UniProt P29274); assay: Displacement of [3H] CGS-21680 from full length human recombinant A2a receptor expressed in HEK293 cell membranes at 10 uM after 90 mins by scintillation counting method relative to control; how it was run: as §1

Sequence of Substance-P receptor (P25103 whole entry): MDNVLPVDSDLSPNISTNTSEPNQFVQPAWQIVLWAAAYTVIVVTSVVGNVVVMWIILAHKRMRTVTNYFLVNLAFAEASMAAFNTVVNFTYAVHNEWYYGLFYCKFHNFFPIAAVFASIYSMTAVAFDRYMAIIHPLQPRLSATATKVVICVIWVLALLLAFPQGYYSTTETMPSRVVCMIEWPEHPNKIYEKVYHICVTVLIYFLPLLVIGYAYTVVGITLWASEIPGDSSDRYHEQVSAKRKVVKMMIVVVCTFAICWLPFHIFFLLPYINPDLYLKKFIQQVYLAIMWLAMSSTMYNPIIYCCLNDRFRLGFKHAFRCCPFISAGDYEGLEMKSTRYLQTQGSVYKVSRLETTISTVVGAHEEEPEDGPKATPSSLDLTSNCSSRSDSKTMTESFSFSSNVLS
Sequence of Alpha-1D adrenergic receptor (Homo sapiens) (P25100 whole entry): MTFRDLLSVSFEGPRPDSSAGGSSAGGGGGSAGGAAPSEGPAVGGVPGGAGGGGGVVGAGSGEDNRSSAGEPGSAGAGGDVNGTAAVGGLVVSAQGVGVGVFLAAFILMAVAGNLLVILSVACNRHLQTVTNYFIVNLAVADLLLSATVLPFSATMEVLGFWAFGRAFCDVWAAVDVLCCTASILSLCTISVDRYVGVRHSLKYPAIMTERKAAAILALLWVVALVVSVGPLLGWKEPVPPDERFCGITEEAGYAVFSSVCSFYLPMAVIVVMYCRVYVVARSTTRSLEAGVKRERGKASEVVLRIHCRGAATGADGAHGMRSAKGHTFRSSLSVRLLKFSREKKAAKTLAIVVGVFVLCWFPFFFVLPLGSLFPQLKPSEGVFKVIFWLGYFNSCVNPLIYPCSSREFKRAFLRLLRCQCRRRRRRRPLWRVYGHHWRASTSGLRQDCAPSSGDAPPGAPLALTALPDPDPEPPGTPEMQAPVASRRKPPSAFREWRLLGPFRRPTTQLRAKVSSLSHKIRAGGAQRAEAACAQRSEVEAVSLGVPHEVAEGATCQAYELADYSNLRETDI
Sequence of Sigma non-opioid intracellular receptor 1 (Homo sapiens) (Q99720 whole entry): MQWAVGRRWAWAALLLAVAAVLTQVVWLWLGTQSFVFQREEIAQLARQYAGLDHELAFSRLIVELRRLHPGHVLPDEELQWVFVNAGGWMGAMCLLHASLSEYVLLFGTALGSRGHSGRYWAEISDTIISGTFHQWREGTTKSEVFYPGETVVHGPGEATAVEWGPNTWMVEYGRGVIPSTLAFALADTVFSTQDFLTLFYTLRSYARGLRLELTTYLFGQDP
Sequence of 5-hydroxytryptamine receptor 1A (Homo sapiens) (P08908 whole entry): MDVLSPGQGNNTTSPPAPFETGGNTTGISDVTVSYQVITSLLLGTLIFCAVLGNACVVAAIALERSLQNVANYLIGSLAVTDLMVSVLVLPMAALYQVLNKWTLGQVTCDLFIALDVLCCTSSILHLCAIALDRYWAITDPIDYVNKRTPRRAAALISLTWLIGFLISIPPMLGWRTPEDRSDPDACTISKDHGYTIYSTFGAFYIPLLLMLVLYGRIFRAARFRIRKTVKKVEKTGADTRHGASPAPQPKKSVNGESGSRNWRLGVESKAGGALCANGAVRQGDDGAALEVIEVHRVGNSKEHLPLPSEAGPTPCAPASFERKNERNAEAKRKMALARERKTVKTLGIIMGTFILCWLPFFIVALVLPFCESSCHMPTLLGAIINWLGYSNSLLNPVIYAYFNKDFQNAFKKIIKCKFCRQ
Sequence of Metabotropic glutamate receptor 1 (P23385 whole entry): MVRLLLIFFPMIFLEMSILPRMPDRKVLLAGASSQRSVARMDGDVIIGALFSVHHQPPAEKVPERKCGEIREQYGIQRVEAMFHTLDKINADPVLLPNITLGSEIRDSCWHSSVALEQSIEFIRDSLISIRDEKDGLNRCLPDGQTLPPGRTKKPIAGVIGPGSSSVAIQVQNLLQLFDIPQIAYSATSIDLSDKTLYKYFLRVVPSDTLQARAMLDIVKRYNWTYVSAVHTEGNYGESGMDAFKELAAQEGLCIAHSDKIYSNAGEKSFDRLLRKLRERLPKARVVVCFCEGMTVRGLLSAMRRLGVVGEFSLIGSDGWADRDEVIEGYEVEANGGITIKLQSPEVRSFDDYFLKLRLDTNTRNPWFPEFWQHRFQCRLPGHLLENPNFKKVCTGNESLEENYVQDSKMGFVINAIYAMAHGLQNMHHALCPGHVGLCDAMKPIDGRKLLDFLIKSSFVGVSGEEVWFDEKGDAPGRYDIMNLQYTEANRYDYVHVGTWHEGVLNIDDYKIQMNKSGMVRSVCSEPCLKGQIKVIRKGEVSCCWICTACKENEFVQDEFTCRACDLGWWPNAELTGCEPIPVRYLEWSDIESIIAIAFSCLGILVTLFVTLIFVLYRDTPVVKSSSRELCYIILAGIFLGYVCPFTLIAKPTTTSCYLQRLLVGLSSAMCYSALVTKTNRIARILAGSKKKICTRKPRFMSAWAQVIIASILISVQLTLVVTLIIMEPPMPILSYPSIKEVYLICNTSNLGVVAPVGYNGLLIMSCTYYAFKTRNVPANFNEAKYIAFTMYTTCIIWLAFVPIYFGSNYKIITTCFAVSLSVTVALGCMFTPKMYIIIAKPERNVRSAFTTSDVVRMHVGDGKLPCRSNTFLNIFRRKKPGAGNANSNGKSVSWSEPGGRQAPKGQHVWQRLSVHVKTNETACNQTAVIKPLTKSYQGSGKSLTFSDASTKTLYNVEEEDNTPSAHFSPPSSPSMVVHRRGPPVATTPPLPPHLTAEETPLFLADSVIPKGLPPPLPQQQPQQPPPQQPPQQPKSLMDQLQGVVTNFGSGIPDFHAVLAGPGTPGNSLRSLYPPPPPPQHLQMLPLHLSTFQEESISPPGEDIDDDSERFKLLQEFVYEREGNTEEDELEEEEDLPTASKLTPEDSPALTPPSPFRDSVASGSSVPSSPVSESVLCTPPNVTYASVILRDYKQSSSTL
Sequence of Neuropeptide Y receptor type 1 (Homo sapiens) (P25929 whole entry): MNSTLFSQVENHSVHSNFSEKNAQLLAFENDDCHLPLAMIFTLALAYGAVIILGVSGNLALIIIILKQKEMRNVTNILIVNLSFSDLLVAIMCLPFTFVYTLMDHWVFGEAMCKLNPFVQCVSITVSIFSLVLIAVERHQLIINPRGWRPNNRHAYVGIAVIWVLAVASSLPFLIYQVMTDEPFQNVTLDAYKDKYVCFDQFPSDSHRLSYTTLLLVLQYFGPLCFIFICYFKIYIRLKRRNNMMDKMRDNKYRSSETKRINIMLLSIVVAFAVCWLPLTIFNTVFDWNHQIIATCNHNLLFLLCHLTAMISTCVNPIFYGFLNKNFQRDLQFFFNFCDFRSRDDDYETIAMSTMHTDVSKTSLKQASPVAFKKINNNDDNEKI
Sequence of Histamine H3 receptor (Homo sapiens) (Q9Y5N1 whole entry): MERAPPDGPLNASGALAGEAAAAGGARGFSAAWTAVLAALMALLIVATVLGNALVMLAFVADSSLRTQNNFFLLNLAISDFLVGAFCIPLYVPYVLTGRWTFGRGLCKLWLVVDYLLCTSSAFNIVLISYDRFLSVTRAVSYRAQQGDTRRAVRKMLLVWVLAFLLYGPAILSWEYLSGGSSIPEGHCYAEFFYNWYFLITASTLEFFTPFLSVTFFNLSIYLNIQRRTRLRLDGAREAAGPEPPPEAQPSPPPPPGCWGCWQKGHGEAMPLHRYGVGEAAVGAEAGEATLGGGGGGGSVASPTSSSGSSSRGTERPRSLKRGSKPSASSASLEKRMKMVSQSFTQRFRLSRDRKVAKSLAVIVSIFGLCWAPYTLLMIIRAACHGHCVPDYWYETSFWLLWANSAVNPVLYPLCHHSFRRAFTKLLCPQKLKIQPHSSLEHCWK
Sequence of Melatonin receptor type 1A (Homo sapiens) (P48039 whole entry): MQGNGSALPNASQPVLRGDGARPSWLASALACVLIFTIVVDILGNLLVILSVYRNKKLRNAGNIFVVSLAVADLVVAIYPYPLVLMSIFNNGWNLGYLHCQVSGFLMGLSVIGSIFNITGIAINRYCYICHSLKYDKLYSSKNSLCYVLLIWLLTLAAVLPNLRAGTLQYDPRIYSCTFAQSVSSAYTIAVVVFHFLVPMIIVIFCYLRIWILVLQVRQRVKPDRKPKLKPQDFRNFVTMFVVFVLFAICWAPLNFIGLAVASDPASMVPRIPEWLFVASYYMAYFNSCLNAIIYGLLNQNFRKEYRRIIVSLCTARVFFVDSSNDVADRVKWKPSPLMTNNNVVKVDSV
Sequence of Estrogen receptor (Homo sapiens) (P03372 whole entry): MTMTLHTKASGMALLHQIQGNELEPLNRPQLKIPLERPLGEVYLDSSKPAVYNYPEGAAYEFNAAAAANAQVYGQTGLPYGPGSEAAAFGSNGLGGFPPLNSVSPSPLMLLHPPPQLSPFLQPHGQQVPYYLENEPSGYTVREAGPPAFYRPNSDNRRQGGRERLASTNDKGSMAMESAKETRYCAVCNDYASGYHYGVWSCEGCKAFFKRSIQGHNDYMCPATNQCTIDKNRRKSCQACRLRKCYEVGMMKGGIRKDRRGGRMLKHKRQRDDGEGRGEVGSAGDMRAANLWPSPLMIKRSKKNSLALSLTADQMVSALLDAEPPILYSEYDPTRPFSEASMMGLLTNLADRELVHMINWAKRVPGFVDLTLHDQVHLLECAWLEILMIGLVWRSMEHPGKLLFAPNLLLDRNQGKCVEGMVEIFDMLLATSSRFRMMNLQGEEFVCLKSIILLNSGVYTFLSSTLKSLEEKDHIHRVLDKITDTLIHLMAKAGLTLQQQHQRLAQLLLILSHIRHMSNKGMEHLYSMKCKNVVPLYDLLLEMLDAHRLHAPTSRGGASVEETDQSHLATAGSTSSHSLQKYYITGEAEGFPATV
Sequence of Cysteinyl leukotriene receptor 1 (Homo sapiens) (Q9Y271 whole entry): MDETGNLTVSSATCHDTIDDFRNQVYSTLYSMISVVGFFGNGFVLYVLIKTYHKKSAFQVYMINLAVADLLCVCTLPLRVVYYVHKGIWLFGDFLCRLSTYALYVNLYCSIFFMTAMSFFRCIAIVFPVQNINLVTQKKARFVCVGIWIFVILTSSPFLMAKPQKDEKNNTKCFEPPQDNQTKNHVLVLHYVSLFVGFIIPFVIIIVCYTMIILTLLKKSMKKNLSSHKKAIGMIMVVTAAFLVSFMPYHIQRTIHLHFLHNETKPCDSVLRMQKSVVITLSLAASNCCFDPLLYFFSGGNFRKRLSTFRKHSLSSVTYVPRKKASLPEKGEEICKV

With `COc1ccc(-c2c(C)nn3c(C(F)(F)F)cc(C)nc23)c(F)c1F` the inhibition [1] was < 50%, the Activity [2] was “Toxic” and the inhibition [3] was < 50%. The inhibition [4] was < 50%, the inhibition [5] was < 50% and the IC50 [6] was 3.4 µM. The Ki [6] was 0.65 µM, the inhibition [7] was < 50% and the inhibition [8] was < 50%. The EC50 [9] was > 10 µM, the inhibition [10] was < 50% and the inhibition [11] was < 50%. The inhibition [12] was < 50%, the inhibition [13] was < 50% and the IC50 [14] was > 10 µM. For the same compound, the Kp at 1 h [15] was 2.1, the IC50 [16] was > 10 µM and the Kp at […] [17] was 4.3. The inhibition [18] was < 50%, the inhibition [19] was < 50% and the inhibition [20] was < 50%. For the same compound, the inhibition [21] was < 50%, the inhibition [22] was < 50% and the inhibition [23] was < 50%. For the same compound, the inhibition [24] was < 50%, the inhibition [25] was < 50% and the inhibition [26] was < 50%. The inhibition [27] was < 50%.
